Test results: ChEMBL document CHEMBL1137629, “Antiproliferative effect of dihydroxyacetone on Trypanosoma brucei bloodstream forms: cell cycle progression, subcellular alterations, and cell death” (Antimicrob Agents Chemother, 2007)

Columns and labels:
Assay type in all cases: functional
[1] = test system: Trypanosoma brucei; assay: Cell cycle arrest in Trypanosoma brucei bloodstream form assessed as accumulation at G2/M phase at 2 mM after 24 hrs using propidium iodide staining by FACS analysis
Procedure, shortened: (§1)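 T. brucei bloodstream forms (MITat 1.2, strain EATRO 427), axenic culture at 37°C, 5% CO₂. Treated 24 h. At least 5 × 10⁵ cells washed in PBS, lysed hypotonically 30 min at room temperature in 10 mM phosphate buffer pH 7.4 with 6 μM digitonin. Nuclei stained with propidium iodide (10 μg/ml final) and analysed by flow cytometry for G₁/S/G₂ distribution and degraded DNA.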

[2] = test system: Trypanosoma brucei; assay: Cell cycle arrest in Trypanosoma brucei bloodstream form assessed as accumulation at G2 phase at 2 mM after 24 hrs using propidium iodide staining by FACS analysis; procedure, shortened: as §1
[3] = test system: Trypanosoma brucei; assay: Effect on cell cycle of Trypanosoma brucei bloodstream form assessed as DNA content at 4 mM after 24 hrs using propidium iodide staining by FACS analysis; procedure, shortened: as §1
[4] = test system: Trypanosoma brucei; assay: Induction of apoptosis-like programmed cell death in Trypanosoma brucei bloodstream form assessed as loss of mitochondrial-membrane potential at 2 mM after 24 hrs by TMRE staining
Procedure, shortened: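 T. brucei MITat 1.2 (EATRO 427) bloodstream forms were grown axenically at 37°C, 5% CO₂ and exposed to DHA for 24 h. Cells at 10⁶/ml were stained with 25 nM TMRE in culture medium for 30 min at 37°C and read at once by flow cytometry. Depolarization control: valinomycin 100 nM. Lower fluorescence signifies lost membrane potential.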

[5] = test system: Trypanosoma brucei; assay: Induction of apoptosis-like programmed cell death in Trypanosoma brucei bloodstream form assessed as phosphatidylserine exposure in outer leaflet of plasma membrane at 3 mM after 24 hrs by V-Fluos staining staining
Procedure, shortened: (§2)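 After 24 h DHA exposure of axenic bloodstream-form T. brucei MITat 1.2 (EATRO 427; 37°C, 5% CO₂), cells were washed in HEPES buffer (10 mM, pH 7.4, 140 mM NaCl, 5 mM CaCl₂). They were then stained with annexin V-Fluos for 15 min at 4°C and analysed by flow cytometry.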

[6] = test system: Trypanosoma brucei; assay: Induction of apoptosis-like programmed cell death in Trypanosoma brucei bloodstream form assessed as phosphatidylserine exposure in outer leaflet of plasma membrane at 4 mM after 24 hrs by V-Fluos staining staining; procedure, shortened: as §2
[7] = test system: Trypanosoma brucei; assay: Induction of apoptosis-like programmed cell death in Trypanosoma brucei bloodstream form assessed as phosphatidylserine exposure in outer leaflet of plasma membrane at 5 uM after 24 hrs by V-Fluos staining staining
[8] = test system: Trypanosoma brucei; assay: Induction of apoptosis-like programmed cell death in Trypanosoma brucei bloodstream form assessed as increase in intracellular reactive oxygen species production at 1 mM after 24 hrs by FACS analysis
Procedure, shortened: (§3)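 Bloodstream-form T. brucei MITat 1.2 (VSG 221, strain EATRO 427) were grown axenically at 37°C, 5% CO₂ and exposed to DHA for 24 h. Control and treated cells were then loaded with 10 μM dichlorofluorescein diacetate for 1 h at 37°C. Intracellular fluorescence intensity was read by flow cytometry.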

[9] = test system: Trypanosoma brucei; assay: Induction of apoptosis-like programmed cell death in Trypanosoma brucei bloodstream form assessed as increase in intracellular reactive oxygen species production at 4 mM after 24 hrs by FACS analysis; procedure, shortened: as §3

O=C(CO)CO [DIHYDROXYACETONE]
Activity [1]: <=70% | Activity [2]: 50% | Activity [3]: 9.7% | Activity [4]: 7.3% | Activity [5]: 11.9% | Activity [6]: 20% | Activity [7]: 35.8% | Activity [8]: 5.9% | Activity [9]: 23.2%
